Results as given in ChEMBL document CHEMBL4680175, “Sulfonamide-based ring-fused analogues for CAN508 as novel carbonic anhydrase inhibitors endowed with antitumor activity: Design, synthesis, and in vitro biological evaluation” (Eur J Med Chem, 2020).

Key:
MOLT-4 = assay: Antitumor activity against human MOLT4 cells assessed as cell growth inhibition at 10 uM incubated for 48 hrs by sulforhodamine B assay; format: functional; settings: read-out: GI
Method in brief: (§1)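 NCI Drug Evaluation Branch protocol: primary single-dose screen at 10 μM across a 57-line human cancer panel. Drug exposure is 48 h. Cell growth and viability are read by sulforhodamine B assay. Data are given as a mean graph of percent growth of treated cells and reported as percentage growth inhibition (GI%).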

[1] = target: Cyclin-dependent kinase 2/cyclin E1 (Homo sapiens, UniProt P24941); assay: Inhibition of CDK2/cyclin E (unknown origin) expressed in baculovirus infected Sf21 insect cells using histone H1 as substrate in presence of [gamma33P]ATP
MCF7 = assay: Antitumor activity against human MCF7 cells assessed as cell growth inhibition at 10 uM incubated for 48 hrs by sulforhodamine B assay; format: functional; settings: read-out: GI; method in brief: as §1
NCI-H522 = assay: Antitumor activity against human NCI-H522 cells assessed as cell growth inhibition at 10 uM incubated for 48 hrs by sulforhodamine B assay; format: functional; settings: read-out: GI; method in brief: as §1
U-251 = assay: Antitumor activity against human U251 cells assessed as cell growth inhibition at 10 uM incubated for 48 hrs by sulforhodamine B assay; format: functional; settings: read-out: GI
Method in brief: (§2)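 NCI one-dose screen: 57-cell-line panel exposed at 10 μM for 48 h, Drug Evaluation Branch protocol. Growth and viability read by sulforhodamine B; data given as percent growth inhibition from the mean-graph of percent growth of treated cells.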

Hs-578T = assay: Antitumor activity against human HS 578T cells assessed as cell growth inhibition at 10 uM incubated for 48 hrs by sulforhodamine B assay; format: functional; settings: read-out: GI; method in brief: as §1
IGROV-1 = assay: Antitumor activity against human IGROV1 cells assessed as cell growth inhibition at 10 uM incubated for 48 hrs by sulforhodamine B assay; format: functional; settings: read-out: GI; method in brief: as §1
SF-539 = assay: Antitumor activity against human SF539 cells assessed as cell growth inhibition at 10 uM incubated for 48 hrs by sulforhodamine B assay; format: functional; settings: read-out: GI; method in brief: as §1
SK-MEL-5 = assay: Antitumor activity against human SK-MEL-5 cells assessed as cell growth inhibition at 10 uM incubated for 48 hrs by sulforhodamine B assay; format: functional; settings: read-out: GI; method in brief: as §1
CAKI-1 = assay: Antitumor activity against human CAKI-1 cells assessed as cell growth inhibition at 10 uM incubated for 48 hrs by sulforhodamine B assay; format: functional; settings: read-out: GI; method in brief: as §1
Carbonic anhydrase 12 = Carbonic anhydrase 12 (Homo sapiens, UniProt O43570); assay: Inhibition of recombinant human carbonic anhydrase 12 preincubated with enzyme for 15 mins by phenol red dye based stopped flow CO2 hydrase assay
Carbonic anhydrase 12, sequence (O43570 whole entry): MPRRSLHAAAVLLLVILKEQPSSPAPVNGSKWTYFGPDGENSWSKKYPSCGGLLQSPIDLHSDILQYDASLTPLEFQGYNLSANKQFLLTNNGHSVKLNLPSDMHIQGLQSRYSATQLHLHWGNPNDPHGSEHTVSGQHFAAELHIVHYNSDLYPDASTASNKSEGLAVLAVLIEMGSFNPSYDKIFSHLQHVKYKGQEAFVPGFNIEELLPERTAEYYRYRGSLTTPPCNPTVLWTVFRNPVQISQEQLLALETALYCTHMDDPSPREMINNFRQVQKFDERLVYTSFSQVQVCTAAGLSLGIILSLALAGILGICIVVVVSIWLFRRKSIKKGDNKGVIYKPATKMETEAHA

HCT-116 = assay: Antitumor activity against human HCT116 cells assessed as cell growth inhibition at 10 uM incubated for 48 hrs by sulforhodamine B assay; format: functional; settings: read-out: GI; method in brief: as §1
Malme-3M = assay: Antitumor activity against human MALME-3M cells assessed as cell growth inhibition at 10 uM incubated for 48 hrs by sulforhodamine B assay; format: functional; settings: read-out: GI; method in brief: as §1
UO-31 = assay: Antitumor activity against human UO-31 cells assessed as cell growth inhibition at 10 uM incubated for 48 hrs by sulforhodamine B assay; format: functional; settings: read-out: GI; method in brief: as §2
CDK9/cyclin T1 = CDK9/cyclin T1 (Homo sapiens, UniProt P50750); assay: Inhibition of human full-length N-terminal GST/His6-tagged CDK9 (1 to 372 residues)/His6-tagged Cyclin-T1 (1 to 726 residues) expressed in sf9 cells using (YSPTSPS)2KK peptide as substrate in presence of [gamma33P]ATP
CDK9/cyclin T1, sequence (O60563 whole entry, the tested form may be a part): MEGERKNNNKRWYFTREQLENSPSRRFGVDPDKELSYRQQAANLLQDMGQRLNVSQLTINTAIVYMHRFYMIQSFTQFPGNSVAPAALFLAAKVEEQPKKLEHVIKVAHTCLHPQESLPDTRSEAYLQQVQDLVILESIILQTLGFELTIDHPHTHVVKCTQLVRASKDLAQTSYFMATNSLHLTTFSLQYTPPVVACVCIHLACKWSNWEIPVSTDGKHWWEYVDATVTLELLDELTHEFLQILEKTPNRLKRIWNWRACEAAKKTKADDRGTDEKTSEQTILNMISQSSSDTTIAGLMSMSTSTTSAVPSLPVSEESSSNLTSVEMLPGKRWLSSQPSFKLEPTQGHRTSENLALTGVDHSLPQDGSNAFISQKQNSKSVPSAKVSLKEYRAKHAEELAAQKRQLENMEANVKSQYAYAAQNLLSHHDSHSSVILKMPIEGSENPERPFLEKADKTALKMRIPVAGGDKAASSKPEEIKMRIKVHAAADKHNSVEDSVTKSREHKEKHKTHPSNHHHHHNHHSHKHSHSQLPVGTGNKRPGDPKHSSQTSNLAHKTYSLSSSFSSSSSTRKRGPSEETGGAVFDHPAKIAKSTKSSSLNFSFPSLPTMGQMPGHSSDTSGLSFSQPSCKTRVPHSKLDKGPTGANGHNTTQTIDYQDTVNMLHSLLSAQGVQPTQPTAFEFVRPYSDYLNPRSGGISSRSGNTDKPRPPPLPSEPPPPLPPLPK
CDK9/cyclin T1, sequence (P50750 whole entry, the tested form may be a part): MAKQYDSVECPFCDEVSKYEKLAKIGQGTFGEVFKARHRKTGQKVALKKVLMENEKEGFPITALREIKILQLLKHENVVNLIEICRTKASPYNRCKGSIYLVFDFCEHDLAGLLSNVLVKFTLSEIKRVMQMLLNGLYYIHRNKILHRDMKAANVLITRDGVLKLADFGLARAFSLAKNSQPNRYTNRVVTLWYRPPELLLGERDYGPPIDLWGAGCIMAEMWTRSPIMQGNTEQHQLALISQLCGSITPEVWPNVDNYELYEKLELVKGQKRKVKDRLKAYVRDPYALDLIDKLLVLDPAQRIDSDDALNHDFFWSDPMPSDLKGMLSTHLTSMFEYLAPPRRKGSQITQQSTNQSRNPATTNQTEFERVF

NCI-H460 = assay: Antitumor activity against human NCI-H460 cells assessed as cell growth inhibition at 10 uM incubated for 48 hrs by sulforhodamine B assay; format: functional; settings: read-out: GI; method in brief: as §1
Carbonic anhydrase 1 = Carbonic anhydrase 1 (Homo sapiens, UniProt P00915); assay: Inhibition of recombinant human carbonic anhydrase 1 preincubated with enzyme for 15 mins by phenol red dye based stopped flow CO2 hydrase assay
Carbonic anhydrase 1, sequence (P00915 whole entry): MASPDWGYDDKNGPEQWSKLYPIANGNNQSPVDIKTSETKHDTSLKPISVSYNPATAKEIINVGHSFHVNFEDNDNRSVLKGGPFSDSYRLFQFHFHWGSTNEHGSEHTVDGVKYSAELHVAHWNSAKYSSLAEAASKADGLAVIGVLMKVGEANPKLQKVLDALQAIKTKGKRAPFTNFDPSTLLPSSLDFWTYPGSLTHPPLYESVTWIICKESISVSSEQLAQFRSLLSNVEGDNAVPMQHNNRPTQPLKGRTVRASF

MDA-MB-231 = assay: Antitumor activity against human MDA-MB-231/ATCC cells assessed as cell growth inhibition at 10 uM incubated for 48 hrs by sulforhodamine B assay; format: functional; settings: read-out: GI; method in brief: as §1
SF-268 = assay: Antitumor activity against human SF268 cells assessed as cell growth inhibition at 10 uM incubated for 48 hrs by sulforhodamine B assay; format: functional; settings: read-out: GI; method in brief: as §1
SN12C = assay: Antitumor activity against human SN12C cells assessed as cell growth inhibition at 10 uM incubated for 48 hrs by sulforhodamine B assay; format: functional; settings: read-out: GI; method in brief: as §1
PC-3 = assay: Antitumor activity against human PC-3 cells assessed as cell growth inhibition at 10 uM incubated for 48 hrs by sulforhodamine B assay; format: functional; settings: read-out: GI; method in brief: as §1
HOP-62 = assay: Antitumor activity against human HOP62 cells assessed as cell growth inhibition at 10 uM incubated for 48 hrs by sulforhodamine B assay; format: functional; settings: read-out: GI; method in brief: as §1
Carbonic anhydrase 2 = Carbonic anhydrase 2 (Homo sapiens, UniProt P00918); assay: Inhibition of recombinant human carbonic anhydrase 2 preincubated with enzyme for 15 mins by phenol red dye based stopped flow CO2 hydrase assay
RXF 393 = assay: Antitumor activity against human RXF 393 cells assessed as cell growth inhibition at 10 uM incubated for 48 hrs by sulforhodamine B assay; format: functional; settings: read-out: GI; method in brief: as §1
DU-145 = assay: Antitumor activity against human DU-145 cells assessed as cell growth inhibition at 10 uM incubated for 48 hrs by sulforhodamine B assay; format: functional; settings: read-out: GI; method in brief: as §1
SK-MEL-2 = assay: Antitumor activity against human SK-MEL-2 cells assessed as cell growth inhibition at 10 uM incubated for 48 hrs by sulforhodamine B assay; format: functional; settings: read-out: GI; method in brief: as §1
BT-549 = assay: Antitumor activity against human BT-549 cells assessed as cell growth inhibition at 10 uM incubated for 48 hrs by sulforhodamine B assay; format: functional; settings: read-out: GI; method in brief: as §1
SNB-75 = assay: Antitumor activity against human SNB-75 cells assessed as cell growth inhibition at 10 uM incubated for 48 hrs by sulforhodamine B assay; format: functional; settings: read-out: GI; method in brief: as §2
MDA-MB-468 = assay: Antitumor activity against human MDA-MB-468 cells assessed as cell growth inhibition at 10 uM incubated for 48 hrs by sulforhodamine B assay; format: functional; settings: read-out: GI; method in brief: as §1
T47D = assay: Antitumor activity against human T-47D cells assessed as cell growth inhibition at 10 uM incubated for 48 hrs by sulforhodamine B assay; format: functional; settings: read-out: GI; method in brief: as §2
HOP-92 = assay: Antitumor activity against human HOP92 cells assessed as cell growth inhibition at 10 uM incubated for 48 hrs by sulforhodamine B assay; format: functional; settings: read-out: GI; method in brief: as §1
LOX IMVI = assay: Antitumor activity against human LOX IMVI cells assessed as cell growth inhibition at 10 uM incubated for 48 hrs by sulforhodamine B assay; format: functional; settings: read-out: GI; method in brief: as §1
Carbonic anhydrase 9 = Carbonic anhydrase 9 (Homo sapiens, UniProt Q16790); assay: Inhibition of recombinant human carbonic anhydrase 9 preincubated with enzyme for 15 mins by phenol red dye based stopped flow CO2 hydrase assay
KM12 = assay: Antitumor activity against human KM12 cells assessed as cell growth inhibition at 10 uM incubated for 48 hrs by sulforhodamine B assay; format: functional; settings: read-out: GI; method in brief: as §1
NCI-H322M = assay: Antitumor activity against human NCI-H322M cells assessed as cell growth inhibition at 10 uM incubated for 48 hrs by sulforhodamine B assay; format: functional; settings: read-out: GI; method in brief: as §1
CCRF-CEM = assay: Antitumor activity against human CCRF-CEM cells assessed as cell growth inhibition at 10 uM incubated for 48 hrs by sulforhodamine B assay; format: functional; settings: read-out: GI; method in brief: as §1
NCI-H226 = assay: Antitumor activity against human NCI-H226 assessed as cell growth inhibition at 10 uM incubated for 48 hrs by sulforhodamine B assay; format: functional; settings: read-out: GI; method in brief: as §1

SMILES: Nc1nn2cc(-c3ccc(Br)cc3)[nH]c2c1/N=N/c1ccc(S(N)(=O)=O)cc1
- inhibition of growth at 10 µM (MOLT-4): 42%
- IC50 [1]: > 12500 nM
- inhibition of growth at 10 µM (MCF7): 33%
- inhibition of growth at 10 µM (NCI-H522): 55%
- inhibition of growth at 10 µM (U-251): 38%
- inhibition of growth at 10 µM (Hs-578T): 54%
- inhibition of growth at 10 µM (IGROV-1): 72%
- inhibition of growth at 10 µM (SF-539): 42%
- inhibition of growth at 10 µM (SK-MEL-5): 45%
- inhibition of growth at 10 µM (CAKI-1): 82%
- Ki (Carbonic anhydrase 12): 52.8 nM
- inhibition of growth at 10 µM (HCT-116): 62%
- inhibition of growth at 10 µM (Malme-3M): 64%
- inhibition of growth at 10 µM (UO-31): 74%
- IC50 (CDK9/cyclin T1): > 12500 nM
- inhibition of growth at 10 µM (NCI-H460): 62%
- Ki (Carbonic anhydrase 1): 1590 nM
- inhibition of growth at 10 µM (MDA-MB-231): 43%
- inhibition of growth at 10 µM (SF-268): 42%
- inhibition of growth at 10 µM (SN12C): 58%
- inhibition of growth at 10 µM (PC-3): 39%
- inhibition of growth at 10 µM (HOP-62): 37%
- Ki (Carbonic anhydrase 2): 49.3 nM
- inhibition of growth at 10 µM (RXF 393): 55%
- inhibition of growth at 10 µM (DU-145): 47%
- inhibition of growth at 10 µM (SK-MEL-2): 53%
- inhibition of growth at 10 µM (BT-549): 25%
- inhibition of growth at 10 µM (SNB-75): 64%
- inhibition of growth at 10 µM (MDA-MB-468): 51%
- inhibition of growth at 10 µM (T47D): 46%
- inhibition of growth at 10 µM (HOP-92): 29%
- inhibition of growth at 10 µM (LOX IMVI): 64%
- Ki (Carbonic anhydrase 9): 44.9 nM
- inhibition of growth at 10 µM (KM12): 39%
- inhibition of growth at 10 µM (NCI-H322M): 65%
- inhibition of growth at 10 µM (CCRF-CEM): 45%

SMILES: Cc1ccc(-c2cn3nc(N)c(/N=N/c4ccc(S(N)(=O)=O)cc4)c3[nH]2)cc1
- inhibition of growth at 10 µM (NCI-H226): 27%
- inhibition of growth at 10 µM (MOLT-4): 55%
- IC50 [1]: 20300 nM
- inhibition of growth at 10 µM (NCI-H522): 57%
- inhibition of growth at 10 µM (U-251): 44%
- inhibition of growth at 10 µM (Hs-578T): 64%
- inhibition of growth at 10 µM (IGROV-1): 80%
- inhibition of growth at 10 µM (SF-539): 56%
- inhibition of growth at 10 µM (SK-MEL-5): 51%
- inhibition of growth at 10 µM (CAKI-1): 86%
- Ki (Carbonic anhydrase 12): 27.7 nM
- inhibition of growth at 10 µM (HCT-116): 62%
- inhibition of growth at 10 µM (Malme-3M): 63%
- inhibition of growth at 10 µM (UO-31): 77%
- IC50 (CDK9/cyclin T1): > 12500 nM
- inhibition of growth at 10 µM (NCI-H460): 67%
- Ki (Carbonic anhydrase 1): 1200 nM
- inhibition of growth at 10 µM (MDA-MB-231): 42%
- inhibition of growth at 10 µM (SF-268): 49%
- inhibition of growth at 10 µM (SN12C): 63%
- inhibition of growth at 10 µM (PC-3): 43%
- inhibition of growth at 10 µM (HOP-62): 39%
- Ki (Carbonic anhydrase 2): 99.7 nM
- inhibition of growth at 10 µM (RXF 393): 56%
- inhibition of growth at 10 µM (DU-145): 52%
- inhibition of growth at 10 µM (SK-MEL-2): 57%
- inhibition of growth at 10 µM (BT-549): 33%
- inhibition of growth at 10 µM (SNB-75): 66%
- inhibition of growth at 10 µM (MDA-MB-468): 48%
- inhibition of growth at 10 µM (T47D): 39%
- inhibition of growth at 10 µM (HOP-92): 35%
- inhibition of growth at 10 µM (LOX IMVI): 70%
- Ki (Carbonic anhydrase 9): 9.4 nM
- inhibition of growth at 10 µM (KM12): 46%
- inhibition of growth at 10 µM (NCI-H322M): 69%
- inhibition of growth at 10 µM (CCRF-CEM): 54%
